Test [1] deals with 3T3-L1. The experiment in a line: In vitro glucose transport activity in 3T3-LI adipocytes at 3 uM concentration. The class given is functional, Mus musculus. The procedure, abridged: (§1)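 Differentiated 3T3-L1 adipocytes, no added insulin, treated in triplicate for 18 h with compound at 3, 10 or 30 µM. Glucose transport expressed as % (relative to untreated); values are means of triplicate runs, significance by one-tailed independent Student's t-test.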

Test [2] deals with 3T3-L1. The experiment in a line: In vitro glucose transport activity in 3T3-LI adipocytes at 30 uM concentration. The class given is functional, Mus musculus. A digest of the protocol: as §1
Test [3] deals with 3T3-L1. Description: In vitro glucose transport activity in 3T3-LI adipocytes at 10 uM concentration. The format is functional, Mus musculus. The procedure, abridged: as §1
The subject of test [4] is Mus musculus. The experiment in a line: Mean body weight measured in genetically altered obese diabetic mice(db/db) at 100 mg/kg at 24 hr postdose. The format is functional. A digest of the protocol: (§2)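 Obese diabetic C57BL/KS-db/db mice, single dose at t = 0, n = 8 per group (n = 5 for parent compound). Body weight recorded per mouse at 0 and 24 h; food intake reported as g/mouse/day. Vehicle used as negative control, metformin as positive control.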

Test [5] concerns Mus musculus. The experiment in a line: Mean body weight measured in genetically altered obese diabetic mice(db/db) at 100 mg/kg at 0 hr postdose. The format is functional. The procedure, abridged: as §2
Test [6] has as its system Mus musculus. Description: Change in plasma glucose levels measured in genetically altered obese diabetic mice(db/db) at 100 mg/kg at 24 hr postdose. The class given is functional.
Test [7] relates to Mus musculus. Description: Change in plasma glucose levels measured in genetically altered obese diabetic mice(db/db) at 100 mg/kg at 3 hr postdose. The class given is functional.
The subject of test [8] is Mus musculus. The experiment in a line: Food intake measured in genetically altered obese diabetic mice(db/db) at 100 mg/kg dose. The format is functional. The procedure, abridged:
as §2

As for `C[n+]1c2cccc(Cl)c2c(Cl)c2[nH]c3ccccc3c21.[Cl-]`, the Glucose transport amounted to 120% in test [1], 352% in test [2] and 282% in test [3].

On to `C[n+]1c2ccccc2c(I)c2[nH]c3ccc(F)cc3c21.[Cl-]`, for which the Glucose transport in test [1] worked out at 115%; in test [2] it was 0.92%; in test [3] it was 117%. The Mean body weight in test [4] was found to be 41.8 g mouse-1; in test [5], 42.2 g mouse-1. Further, the Change in test [6] was -13.2%; in test [7], -33.1%. In test [8], this compound returned a Food intake of 2.7 g mouse-1 day-1.

On to `COc1cccc2cc3[nH]c4ccccc4c3[n+](C)c12.[Cl-]`, for which the figures for the Glucose transport in test [1], in test [2] and in test [3] were 237%, 543% and 486%, respectively. Also, the Mean body weight in test [4] was 37.1 g mouse-1; in test [5], 38.4 g mouse-1. For the same compound, the Change is recorded as -58.3% in test [6] and -8.3% in test [7]. In test [8], this compound yielded a Food intake of 2 g mouse-1 day-1.

Turning to `C[n+]1c2ccccc2c(Cl)c2oc3ccccc3c21.O=S(=O)([O-])C(F)(F)F`, the Glucose transport in test [1] amounted to 119%; in test [2], 107%; in test [3] it was 114%. In addition, the Mean body weight in test [4] turned out to be 41.1 g mouse-1; in test [5] it was 40.6 g mouse-1. For the same compound, the Change in test [6] is recorded as -20.8%; in test [7] it was -17.9%. Besides, the Food intake in test [8] is recorded as 4.9 g mouse-1 day-1.

For `C[n+]1c2ccccc2c(Cl)c2[nH]c3ccccc3c21.[Cl-]`, the Glucose transport stood at 107% in test [1], 0.33% in test [2] and 101% in test [3].

As to `[Cl-].c1ccc(C[n+]2c3ccccc3cc3[nH]c4ccccc4c32)cc1`, the Glucose transport in test [1] was 611%; in test [2] it was 161%; in test [3], 781%. Also, the Mean body weight amounted to 38.9 g mouse-1 in test [4] and 39.3 g mouse-1 in test [5]. The figures for the Change in test [6] and in test [7] were -20% and -15%, respectively. Further, in test [8], the Food intake stood at 5.1 g mouse-1 day-1.

On to `C[n+]1c2ccccc2c(Sc2ccc(Cl)cc2)c2oc3ccccc3c21.O=S(=O)([O-])C(F)(F)F`, for which the Glucose transport is 118% in test [1], 141% in test [2] and 142% in test [3].

Take `C[n+]1c2ccc(F)cc2c(Cl)c2[nH]c3ccccc3c21.[Cl-]`: the Glucose transport was 142% in test [1], 3.3% in test [2] and 224% in test [3].

Take `C[n+]1c2c(c(Sc3ccc(Cl)cc3)c3ccccc31)Cc1ccccc1-2.O=S(=O)([O-])C(F)(F)F`: the Glucose transport in test [1] worked out at 108%; in test [2], 122%; in test [3], 110%.

`C[n+]1c2ccccc2c(Cl)c2[nH]c3cccc(F)c3c21.[Cl-]`: the Glucose transport in test [1] turned out to be 143%; in test [2] it was 6.4%; in test [3], 457%.

Regarding `C[n+]1c2c(c(Cl)c3ccccc31)Cc1ccccc1-2.O=S(=O)([O-])C(F)(F)F`, the values for the Glucose transport in test [1], in test [2] and in test [3] were 125%, 297% and 119%, respectively.

With `C[n+]1c2ccccc2cc2[nH]c3cc(Cl)c(Br)cc3c21.[Cl-]`, the Glucose transport amounted to 104% in test [1], 0.1% in test [2] and 127% in test [3]. The Mean body weight in test [4] is 44.6 g mouse-1; in test [5] it was 45.5 g mouse-1. Moreover, the Change in test [6] is reported as -18.9%; in test [7], -33%. In addition, the Food intake in test [8] was determined as 2.8 g mouse-1 day-1.

Take `C[n+]1c2ccc(F)cc2cc2[nH]c3ccccc3c21.[Cl-]`: the values for the Glucose transport in test [1], in test [2] and in test [3] were 253%, 443% and 360%, respectively. The Mean body weight is on record as 41.9 g mouse-1 in test [4] and 43.8 g mouse-1 in test [5]. The Change in test [6] was -34.5%; in test [7] it was -42.5%. In test [8], this compound came in with a Food intake of 0.5 g mouse-1 day-1.

Turning to `C[n+]1c2ccccc2c(Cl)c2[nH]c3ccc(-c4ccccc4)cc3c21.[Cl-]`, the Glucose transport is 122% in test [1], 16% in test [2] and 190% in test [3].

Consider `C[n+]1c2ccc(F)cc2c(Sc2ccc(Cl)cc2)c2[nH]c3ccccc3c21.[Cl-]`, for which the Glucose transport in test [1] was 128%; in test [2] it was 13%; in test [3], 154%.

Consider `C[n+]1c2ccc(F)cc2c(Oc2ccccc2)c2[nH]c3ccccc3c21.[Cl-]`, for which the Glucose transport in test [1] amounted to 140%; in test [2], 0.39%; in test [3], 207%. Further, the results for the Mean body weight in test [4] and in test [5] were 45.2 g mouse-1 and 46.6 g mouse-1, respectively. Besides, the Change in test [6] is -7.5%; in test [7], -11.8%. The compound further came in with a Food intake in test [8] of 1.6 g mouse-1 day-1.

Turning to `C[n+]1c2ccccc2c(Cl)c2[nH]c3cc(F)ccc3c21.[Cl-]`, the Glucose transport stood at 107% in test [1], 6% in test [2] and 159% in test [3].

Turning to `C[n+]1c2ccccc2c(I)c2[nH]c3c(F)cccc3c21.[Cl-]`, the Glucose transport in test [1] is listed as 129%; in test [2], 0.1%; in test [3] it was 255%. Moreover, the Mean body weight in test [4] is on record as 41.4 g mouse-1; in test [5] it was 43.4 g mouse-1. In addition, the Change in test [6] was -32.9%; in test [7], 19.9%. Besides, in test [8], the Food intake was 0.7 g mouse-1 day-1.

As to `COC(=O)c1c2ccccc2[n+](C)c2c3ccccc3n(C)c12.[I-]`, the Glucose transport in test [1] turned out to be 155%; in test [2], 260%; in test [3], 207%.

On to `Fc1ccc(C[n+]2c3ccccc3cc3[nH]c4ccccc4c32)cc1.[Cl-]`, for which the Glucose transport in test [1] is recorded as 168%; in test [2], 323%; in test [3], 248%. Also, the results for the Mean body weight in test [4] and in test [5] were 39 g mouse-1 and 40.2 g mouse-1, respectively. Besides, the figures for the Change in test [6] and in test [7] were -9.7% and -36.3%, respectively. In addition, the Food intake in test [8] is 3.1 g mouse-1 day-1.

Take `C[n+]1c2ccc(F)cc2c(-c2ccccc2)c2[nH]c3ccccc3c21.[Cl-]`: the Glucose transport stood at 281% in test [1], 116% in test [2] and 215% in test [3]. Moreover, the Mean body weight in test [4] worked out at 40.4 g mouse-1; in test [5] it was 40.5 g mouse-1. Besides, the results for the Change in test [6] and in test [7] were -4.9% and -11.2%, respectively. The same compound returned a Food intake in test [8] of 5.1 g mouse-1 day-1.

For the compound `C[n+]1c2ccc(F)cc2c(Nc2ccccc2)c2[nH]c3ccccc3c21.[Cl-]`, the Glucose transport was determined as 325% in test [1], 0.9% in test [2] and 208% in test [3]. Moreover, the Mean body weight in test [4] is reported as 44.2 g mouse-1; in test [5] it was 44.8 g mouse-1. Also, the Change is -10.7% in test [6] and -10.5% in test [7]. The Food intake in test [8] worked out at 3.2 g mouse-1 day-1.

Take `COC(=O)c1c2ccccc2[n+](C)c2c1[nH]c1ccccc12.[I-]`: the Glucose transport in test [1] was 63%; in test [2] it was 371%; in test [3] it was 159%.

Turning to `C[n+]1c2ccccc2c(Cl)c2sc3ccccc3c21.O=S(=O)([O-])C(F)(F)F`, the Glucose transport in test [1] was 96%; in test [2], 110%; in test [3], 100%.

Regarding `C[n+]1c2ccc(Cl)cc2c(Cl)c2[nH]c3ccccc3c21.[Cl-]`, the Glucose transport in test [1] is 108%; in test [2], 215%; in test [3], 138%.

For `C[n+]1c2ccccc2cc2[n-]c3ccccc3c21.Cl` [CRYPTOLEPINE HYDROCHLORIDE], the Glucose transport in test [1] amounted to 148%; in test [2], 359%; in test [3], 305%. The Mean body weight in test [4] turned out to be 39.8 g mouse-1; in test [5], 41 g mouse-1. The Change in test [6] is recorded as -43.1%; in test [7], -16.4%. The Food intake in test [8] came out at 0.9 g mouse-1 day-1.

For `C[n+]1c2ccccc2cc2[nH]c3ccccc3c21.[I-]` [CRYPTOLEPTINE IODIDE], the Glucose transport in test [1] was 134%; in test [2], 287%; in test [3], 163%.

The values are drawn from ChEMBL document CHEMBL1131580, “Antihyperglycemic activities of cryptolepine analogues: an ethnobotanical lead structure isolated from Cryptolepis sanguinolenta” (1998).
